The structures appear in SMILES notation.

The target of assay [1] is Muscarinic acetylcholine receptor M3 (Cavia porcellus, UniProt Q8VH26). The assay can be described thus: Antagonist affinity evaluated against Muscarinic acetylcholine receptor M3 in isolated guinea pig longitudinal Ileum. It is filed as functional, tissue-based. The settings on record: read-out: pA2 (converted). A digest of the protocol:
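Guinea pig left atria (M2, negative inotropism, electrically driven at 1 Hz) and ileum longitudinal muscle (M3, contraction). Agonist: arecaidine propargyl ester. Ileum: isotonic recording, at least 30 min equilibration. APE curves (0.01-0.5 µM) taken at 30-min intervals, the second curve serving as control. After 60 min antagonist incubation the curve was repeated. Dose ratios at agonist EC50, 3-6 antagonist concentrations, 4-6 replicates each; pA2 from Schild plots constrained to slope -1.0.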

Assay [2] addresses Muscarinic acetylcholine receptor M2 (Cavia porcellus). Description: Antagonist affinity evaluated against Muscarinic acetylcholine receptor M2 in isolated guinea pig left atrium. The note with it: read-out: pA2 (converted).
The target in assay [3] is Muscarinic acetylcholine receptor M3 (Rattus norvegicus, UniProt P08483). Description: Inhibition of [3H]NMS binding to rat submaxillary gland Muscarinic acetylcholine receptor M3. A digest of the protocol:
(§1)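 Competition against 0.7-0.8 nM [3H]NMS using homogenates of rat heart (M2) or submaxillary gland (M3), 500 µg protein each, or NG 108-15 cells (M4), 600 µg protein. Incubation 2 h at 25 °C in 50 mM sodium phosphate pH 7.4 with 2 mM MgCl2 and 1% BSA. Nonspecific binding defined with 10 µM atropine. Filtration; Ki by Cheng-Prusoff; at least three experiments, each in triplicate.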

Assay [4] has as its target T1, Muscarinic acetylcholine receptor M2 (Rattus norvegicus, UniProt P10980).
T1 sequence (P10980 whole entry): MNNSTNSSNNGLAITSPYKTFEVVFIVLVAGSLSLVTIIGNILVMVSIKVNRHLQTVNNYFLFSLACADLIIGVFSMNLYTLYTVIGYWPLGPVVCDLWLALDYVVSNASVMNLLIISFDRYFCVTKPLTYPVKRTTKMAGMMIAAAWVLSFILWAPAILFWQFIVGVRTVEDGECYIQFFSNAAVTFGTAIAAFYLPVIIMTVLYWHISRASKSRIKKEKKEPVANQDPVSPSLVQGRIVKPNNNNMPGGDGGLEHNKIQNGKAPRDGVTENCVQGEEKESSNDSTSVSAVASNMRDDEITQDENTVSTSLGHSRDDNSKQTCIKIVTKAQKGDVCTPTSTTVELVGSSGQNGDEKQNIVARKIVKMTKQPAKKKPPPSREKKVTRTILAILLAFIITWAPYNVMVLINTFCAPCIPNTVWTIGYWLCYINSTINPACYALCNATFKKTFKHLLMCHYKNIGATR
The assay can be described thus: Inhibition of [3H]NMS binding to rat heart Muscarinic acetylcholine receptor M2.

Assay [5] deals with T2, Muscarinic acetylcholine receptor M4 (Rattus norvegicus, UniProt P08485).
T2 sequence (P08485 whole entry): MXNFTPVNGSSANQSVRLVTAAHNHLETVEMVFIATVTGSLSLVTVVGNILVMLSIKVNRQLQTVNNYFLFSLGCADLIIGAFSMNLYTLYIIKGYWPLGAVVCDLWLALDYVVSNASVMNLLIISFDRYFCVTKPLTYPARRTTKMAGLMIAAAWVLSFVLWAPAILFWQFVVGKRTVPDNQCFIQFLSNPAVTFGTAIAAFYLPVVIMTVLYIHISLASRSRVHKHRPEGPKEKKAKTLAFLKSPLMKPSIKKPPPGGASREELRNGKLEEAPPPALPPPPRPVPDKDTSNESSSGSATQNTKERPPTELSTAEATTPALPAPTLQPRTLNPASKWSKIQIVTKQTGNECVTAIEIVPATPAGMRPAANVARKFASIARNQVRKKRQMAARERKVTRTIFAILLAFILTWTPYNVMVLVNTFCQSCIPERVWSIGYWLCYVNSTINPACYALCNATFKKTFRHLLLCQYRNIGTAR
The assay can be described thus: […] to Muscarinic acetylcholine receptor M4. A digest of the protocol: as §1

In assay [6] the target is T3, Muscarinic acetylcholine receptor M1 (Rattus norvegicus, UniProt P08482).
T3 sequence (P08482 whole entry): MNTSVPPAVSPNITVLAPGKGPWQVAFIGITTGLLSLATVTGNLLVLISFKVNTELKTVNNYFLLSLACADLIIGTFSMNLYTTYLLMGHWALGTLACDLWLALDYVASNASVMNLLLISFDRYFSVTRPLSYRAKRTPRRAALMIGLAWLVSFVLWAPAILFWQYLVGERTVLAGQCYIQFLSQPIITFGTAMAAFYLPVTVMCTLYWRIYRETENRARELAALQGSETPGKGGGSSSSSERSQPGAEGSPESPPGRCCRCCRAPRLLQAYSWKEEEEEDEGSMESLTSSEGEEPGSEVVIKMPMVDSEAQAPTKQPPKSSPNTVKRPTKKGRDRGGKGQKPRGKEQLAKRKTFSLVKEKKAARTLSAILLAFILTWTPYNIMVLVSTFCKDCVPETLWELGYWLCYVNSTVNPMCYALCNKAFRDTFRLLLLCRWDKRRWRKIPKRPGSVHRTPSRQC
Description: Binding affinity for rat cortex Muscarinic acetylcholine receptor M1. A digest of the protocol:
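Rat cerebral cortex homogenate (200 µg protein) competed against 5 nM [3H]pirenzepine. Incubation 2 h at 25 °C in 50 mM sodium phosphate pH 7.4 with 2 mM MgCl2 and 1% BSA. Nonspecific binding defined with 10 µM atropine. Filtration on PEI-soaked glass-fiber filters. Ki by Cheng-Prusoff; at least three experiments, each in triplicate.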

Muscarinic acetylcholine receptor M3 (Rattus norvegicus, UniProt P08483), sequence (P08483 whole entry): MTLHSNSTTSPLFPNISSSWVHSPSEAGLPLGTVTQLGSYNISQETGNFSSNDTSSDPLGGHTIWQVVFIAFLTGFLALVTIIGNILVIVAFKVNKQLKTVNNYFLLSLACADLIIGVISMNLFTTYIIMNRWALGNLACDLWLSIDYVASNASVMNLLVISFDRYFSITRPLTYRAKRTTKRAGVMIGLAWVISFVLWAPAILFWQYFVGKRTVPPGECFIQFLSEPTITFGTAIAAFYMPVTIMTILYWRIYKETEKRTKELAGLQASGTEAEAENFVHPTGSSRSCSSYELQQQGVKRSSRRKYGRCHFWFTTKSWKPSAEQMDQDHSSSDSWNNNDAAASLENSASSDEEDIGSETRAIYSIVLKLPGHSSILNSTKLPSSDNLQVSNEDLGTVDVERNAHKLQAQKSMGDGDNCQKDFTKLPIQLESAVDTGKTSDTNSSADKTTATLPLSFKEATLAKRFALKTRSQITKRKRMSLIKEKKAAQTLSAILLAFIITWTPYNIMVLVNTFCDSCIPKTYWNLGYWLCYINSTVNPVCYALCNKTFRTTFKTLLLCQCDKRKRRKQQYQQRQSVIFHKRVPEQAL
Muscarinic acetylcholine receptor M3 (Cavia porcellus, UniProt Q8VH26), sequence (Q8VH26 whole entry): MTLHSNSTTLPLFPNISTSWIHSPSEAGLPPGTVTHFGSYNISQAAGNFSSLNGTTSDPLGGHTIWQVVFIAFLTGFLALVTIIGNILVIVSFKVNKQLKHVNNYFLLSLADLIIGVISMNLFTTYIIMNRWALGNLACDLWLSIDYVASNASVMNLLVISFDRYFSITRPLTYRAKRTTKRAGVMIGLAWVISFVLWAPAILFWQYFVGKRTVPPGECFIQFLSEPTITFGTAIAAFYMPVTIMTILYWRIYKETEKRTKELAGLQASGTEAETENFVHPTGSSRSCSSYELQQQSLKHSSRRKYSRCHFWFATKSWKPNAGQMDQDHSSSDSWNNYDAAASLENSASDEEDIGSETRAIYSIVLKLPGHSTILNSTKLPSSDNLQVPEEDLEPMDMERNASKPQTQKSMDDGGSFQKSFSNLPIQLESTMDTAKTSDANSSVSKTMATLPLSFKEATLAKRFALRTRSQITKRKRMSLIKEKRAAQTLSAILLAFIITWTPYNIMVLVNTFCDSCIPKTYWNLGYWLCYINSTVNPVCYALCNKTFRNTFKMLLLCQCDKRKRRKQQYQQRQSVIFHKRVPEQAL

For `CN(CCCCCCCCN(C)C(=O)CCCCCNCCC(=O)N1c2ccccc2C(=O)Nc2cccnc21)C(=O)CCCCCN`, the Kb in assay [1] is 18.2 nM; in assay [2], 9.12 nM.
The term Ki denotes a dissociation constant, usually derived from enzyme kinetics or from competition with a known ligand. Regarding `CN(CCCCCCCCN(C)CCCCCCN(CC(=O)N1c2ccccc2NC(=O)c2ccccc21)CC(=O)N1c2ccccc2NC(=O)c2ccccc21)CCCCCCNCC(=O)N1c2ccccc2NC(=O)c2ccccc21`, the Ki in assay [3] was 110 nM; in assay [4], 0.437 nM; in assay [5], 41.7 nM; in assay [6], 0.955 nM. The Kb was 44.7 nM in assay [1] and 0.2 nM in assay [2].
`CN(CCCCCCN)CCCCCCCCN(C)CCCCCCNCCC(=O)N1c2ccccc2C(=O)Nc2cccnc21`: the values for the Kb in assay [1] and in assay [2] were 17 nM and 2.69 nM, respectively.
For `CN(CCCCCCCCN(C)C(=O)CCCCCN(CC(=O)N1c2ccccc2C(=O)Nc2cccnc21)CC(=O)N1c2ccccc2C(=O)Nc2cccnc21)C(=O)CCCCCN(CC(=O)N1c2ccccc2C(=O)Nc2cccnc21)CC(=O)N1c2ccccc2C(=O)Nc2cccnc21`, the Kb in assay [1] was 2140 nM; in assay [2], 17.8 nM.
With `CN(CCCCCCCCN(C)CCCCCCNCC(=O)N1c2ccccc2NC(=O)c2ccccc21)CCCCCCNCC(=O)N1c2ccccc2NC(=O)c2ccccc21`, the Ki is 115 nM in assay [3], 2.82 nM in assay [5] and 14.8 nM in assay [6]. In assay [1], the Kb is 112 nM.
For the compound `CN(CCCCCCCCN(C)CCCCCCN(CC(=O)N1c2ccccc2C(=O)Nc2cccnc21)CC(=O)N1c2ccccc2C(=O)Nc2cccnc21)CCCCCCNCC(=O)N1c2ccccc2C(=O)Nc2cccnc21` [TRIPITRAMINE], the Ki in assay [3] was 148 nM; in assay [5], 11.5 nM; in assay [6], 3.55 nM.
As for `CN(CCCCCCN)CCCCCCCCN(C)CCCCCCNCCCCC(=O)N1c2ccccc2C(=O)Nc2cccnc21`, the Kb in assay [1] is 19.5 nM; in assay [2], 0.977 nM.
With `CN(CCCCCCN)CCCCCCCCN(C)CCCCCCNCC(=O)N1c2ccccc2C(=O)Nc2cccnc21`, the Ki is 331 nM in assay [3], 15.8 nM in assay [5] and 4.37 nM in assay [6]. Besides, in assay [1], the Kb was 275 nM.
On to `CN(CCCCCCCCN(C)C(=O)CCCCCN(CC(=O)N1c2ccccc2C(=O)Nc2cccnc21)CC(=O)N1c2ccccc2C(=O)Nc2cccnc21)C(=O)CCCCCN`, for which the Kb in assay [1] is 7240 nM; in assay [2], 5620 nM.
As for `CN(CCCCCCN)CCCCCCCCN(C)CCCCCCNCCCC(=O)N1c2ccccc2C(=O)Nc2cccnc21`, the inhibition constant (Ki) in assay [3] is 3.02 nM; in assay [5], 1.45 nM; in assay [6], 0.501 nM. Moreover, in assay [1], the Kb was 4.79 nM.
On to `CN(CCCCCCCCN(C)CCCCCCN(CC(=O)N1c2ccccc2NC(=O)c2cccnc21)CC(=O)N1c2ccccc2NC(=O)c2cccnc21)CCCCCCNCC(=O)N1c2ccccc2NC(=O)c2cccnc21`, for which the Ki is 398 nM in assay [3], 0.912 nM in assay [4], 39.8 nM in assay [5] and 12.6 nM in assay [6]. Further, the Kb was 912 nM in assay [1] and 2.51 nM in assay [2].
Regarding `CN(CCCCCCCCN(C)C(=O)CCCCCNCC(=O)N1c2ccccc2C(=O)Nc2cccnc21)C(=O)CCCCCNCC(=O)N1c2ccccc2C(=O)Nc2cccnc21`, the Kb in assay [1] was 72.4 nM; in assay [2], 0.501 nM.
Consider `COc1ccccc1CNCCCCCCNCCCCCCCCNCCCCCCNCc1ccccc1OC` [METHOCTRAMINE], for which the values for the inhibition constant Ki in assay [3] and in assay [5] were 955 nM and 32.4 nM, respectively. In assay [1], the Kb is 363 nM.
For `CN(CCCCCCCCN(C)CCCCCCN(CC(=O)N1c2ccccc2NC(=O)c2cccnc21)CC(=O)N1c2ccccc2NC(=O)c2cccnc21)CCCCCCN(CC(=O)N1c2ccccc2NC(=O)c2cccnc21)CC(=O)N1c2ccccc2NC(=O)c2cccnc21`, the figures for the Ki in assay [3], in assay [5] and in assay [6] were 2510 nM, 158 nM and 25.1 nM, respectively. The Kb in assay [1] was 1620 nM.
Regarding `CN(CCCCCCCCN(C)C(=O)CCCCCNCCCC(=O)N1c2ccccc2C(=O)Nc2cccnc21)C(=O)CCCCCN`, the values for the Kb in assay [1] and in assay [2] were 1.86 nM and 0.457 nM, respectively.
On to `CN(CCCCCCCCN(C)C(=O)CCCCCN(CC(=O)N1c2ccccc2C(=O)Nc2cccnc21)CC(=O)N1c2ccccc2C(=O)Nc2cccnc21)C(=O)CCCCCNCC(=O)N1c2ccccc2C(=O)Nc2cccnc21`, for which the inhibition constant (Ki) was 5750 nM in assay [3], 158 nM in assay [5] and 50.1 nM in assay [6]. Also, in assay [1], the Kb is 550 nM.
For `CN(CCCCCCCCN(C)CCCCCCNCC(=O)N1c2ccccc2NC(=O)c2cccnc21)CCCCCCNCC(=O)N1c2ccccc2NC(=O)c2cccnc21`, the Ki is 2570 nM in assay [3], 20.9 nM in assay [4], 36.3 nM in assay [5] and 14.5 nM in assay [6]. In addition, the Kb in assay [1] is 537 nM; in assay [2], 5.25 nM.
Take `CN(CCCCCCCCN(C)C(=O)CCCCCNCC(=O)N1c2ccccc2C(=O)Nc2cccnc21)C(=O)CCCCCN`: the Ki in assay [3] was 158 nM; in assay [4], 44.7 nM; in assay [5] it was 20 nM; in assay [6] it was 316 nM. In addition, the Kb in assay [1] is 437 nM; in assay [2], 9.77 nM.
Turning to `CN(CCCCCCCCN(C)C(=O)CCCCCNCCCCC(=O)N1c2ccccc2C(=O)Nc2cccnc21)C(=O)CCCCCN`, the results for the Ki in assay [3], in assay [5] and in assay [6] were 70.8 nM, 63.1 nM and 63.1 nM, respectively. Further, the Kb in assay [1] is 13.8 nM.
